Hits are enriched below; roughly 1.5% of the tested compounds scored in any of these assays.
PGC1a acetyl inh – lowers PGC1a acetylation signal in U2OS cells; AlphaScreen anti-acetyl-lysine; with virally co-expressed GCN5 acetyltransferase; inhibition, % at 15.6 µM; 0.17% of 350,000 active; AID 651687;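 active = every replicate shows inhibition of at least 40%; inconclusive = mean inhibition at least 40% but some replicate below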;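 also: 0% = neutral control wells and 100% = positive control wells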
Cneo AK release – causes C. neoformans cell lysis; adenylate kinase release luminescence, 4 h; normalised: neutral wells 0, clomiphene wells 100; 0.2% of 360,000 active; lysis activity, % at 15 µM;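 active = mean lysis activity across replicates of at least 80%, whatever share of replicates individually reach that level; inactive = mean lysis activity below 80%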
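Material: C. neoformans cells; Schedule: 4 h static compound exposure, 37 °C, read 1 h post-reagent; Measured by: adenylate kinase release luminescence; Read-out: signal increase indicating cell lysis; Controls: Clomiphene as positive lysis control.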
MITF TRPM1 HTS – MITF TRPM1 promoter activation in melanoma cells | activation, % at 12.5 µM | SK-MEL-5 TRPM1-promoter luciferase, 24 h; % of positive control, neutral wells = 0 | AID 588334 | 0.75% of 300,000 active;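 active = mean activation of at least 80% with every replicate also reaching 80%; inconclusive = mean reaches 80% but some replicate falls short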;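 also: 0% = neutral control wells and 100% = parthenolide positive control wells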
Wnt act – activates Wnt/beta-catenin signaling in a reporter cell assay; activator, plate reader; AID 743398; activation, % at 9.35 µM; 1.2% of 300,000 active; in the data active = activation above about 30%, passing the limit was not always enough; inconclusive = no clear call, values can overlap the other calls;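 also: 0% = neutral control wells and 100% = positive control wells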
Numbers without * were called inactive; ? = inconclusive; . = no result given.

SMILES | PGC1a acetyl inh | Cneo AK release | MITF TRPM1 HTS | Wnt act
COc1ccc(-c2oc(=O)c3cc(OC)c(OC)cc3c2-c2ccc3c(c2)OCO3)cc1 | 3 | 1 | 10 | 9
Cc1noc(C)c1NC(=O)N(C)C[C@H]1OCCCC[C@@H](C)Oc2ccc(NS(=O)(=O)c3cccs3)cc2C(=O)N([C@H](C)CO)C[C@H]1C | -5 | -1 | . | .
O=C(NCC(c1ccco1)N1CCOCC1)c1c(F)cccc1F (configuration not stated) | 13 | 0 | -3 | 0
O=C1OC(c2ccccc2)=N/C1=C\N1CCCCC1 | -9 | -3 | 86* | -1
Cc1ccc2nc(SCC(=O)NCc3ccco3)c(C#N)cc2c1 | . | 0 | . | 59*
O=C(Nc1ccc2c(c1)OCO2)c1ccc2c(c1)OCO2 | . | . | 20 | .
C[C@H]1CCCCO[C@H](CN(C)Cc2ccncc2)[C@@H](C)CN([C@@H](C)CO)C(=O)c2cc(NC(=O)CCCN(C)C)ccc2O1 | 6 | 98* | . | .
COc1ccccc1NC(=O)N1CCCCN2[C@H](CO)[C@H](c3ccc(-c4ccccc4)cc3)[C@H]2C1 | -26 | 8 | . | .
Cc1ccc(OCc2ccc(Br)cc2)c([N+](=O)[O-])n1 | . | . | . | 61*
COc1ccc(-c2ccc3oc(-c4ccsc4)cc(=O)c3c2)cc1F | 2 | 1 | 50 | 7
O=C(Cc1ccncc1)N[C@@H]1CC[C@@H](CCn2cc(-c3ccccc3F)nn2)O[C@@H]1CO | . | 2 | . | .
O=C(N[C@@H]1CC[C@H](CCNS(=O)(=O)c2ccccc2)O[C@H]1CO)c1cccnc1 | -6 | 2 | . | .
CCOc1ccc(NC(=O)NC2CC(=O)N(c3ccc(OC)cc3)C2)cc1 (configuration not stated) | -9 | 0 | 1 | 42*
O=C(Nc1nccs1)c1ccc(-c2ccccc2[N+](=O)[O-])o1 | -8 | -14 | 79 | 35*
COc1ccc(NC(=O)Nc2ccc3c(c2)C(=O)N([C@H](C)CO)C[C@@H](C)[C@@H](CN(C)C(=O)c2ccccc2)OCCCC[C@H](C)O3)cc1 | -2 | 0 | . | .
Cc1cccc(Nc2nc3c(s2)CCCC3)c1 | 6 | 0 | 103* | 65*
Cc1noc(C)c1NC(=O)N(C)C[C@@H]1OCCCC[C@@H](C)Oc2ccc(NS(=O)(=O)c3ccc(Cl)cc3)cc2C(=O)N([C@@H](C)CO)C[C@H]1C | 3 | 0 | . | .
COc1ccc(S(=O)(=O)Nc2ccc3c(c2)C(=O)N([C@@H](C)CO)C[C@H](C)[C@@H](CN(C)S(=O)(=O)c2c(C)noc2C)OCCCC[C@H](C)O3)cc1 | -14 | 1 | . | .
COc1ccc2nc(C)cc(N/N=C/c3ccc(F)cc3)c2c1 | 94* | 3 | . | -9
Cc1cccc(S(=O)(=O)N2CC[C@@H]3[C@@H](CO)Nc4ccc(C#Cc5ccc(F)cc5)cc4[C@@H]32)c1 | -19 | 52 | . | .
CC(=O)c1cccc(OCC(=O)Nc2cc(Cl)ccc2-n2cncn2)c1 | 8 | -1 | 84* | 0
CN(C)C(=O)c1cccc(-c2ccc([C@H]3[C@@H](CO)N4CCCCN(CCC(F)(F)F)C[C@H]34)cc2)c1 | -2 | -1 | . | .
O=c1[nH]c(-c2ccccc2)nnc1-c1ccccc1 | 2 | -1 | 32 | 32*
COc1ccc(N2C(=O)c3ccccc3NC2(C)C)cc1 | 5 | -6 | 47 | -1
c1ccc2nc(-c3nccs3)ccc2c1 | . | . | 91* | 8
SMILES | PGC1a acetyl inh | Cneo AK release | MITF TRPM1 HTS | Wnt act
Cc1ccc(NC(=O)c2ccc(Cl)cc2Cl)cc1O | 6 | -4 | 55 | 48*
C[C@H](CO)N1C[C@H](C)[C@@H](CN(C)S(=O)(=O)c2ccccc2)OCCCC[C@H](C)Oc2ccc(NS(=O)(=O)c3cccs3)cc2C1=O | 4 | -8 | . | .
Cc1ccc(C2=NN(S(C)(=O)=O)C(c3ccc4c(c3)OCO4)C2)cc1 (configuration not stated) | . | . | 38 | 50*
Cc1cccc2c(N=Nc3ccccc3)c(O)[nH]c12 | . | . | 65 | 45*
COc1ccc(NC(=S)Nc2cc(C)[nH]n2)cc1Cl | 0 | . | 59 | 26
COc1ccc(S(=O)(=O)Nc2ccc3c(c2)CC(=O)N([C@H](C)CO)C[C@H](C)[C@@H](CN(C)S(=O)(=O)c2ccc(C)cc2)O3)cc1 | 4 | -6 | . | .
CC(=O)Nc1ccc(C(=O)N/C(=C/c2ccccc2)C(=O)Nc2cccc(C(=O)O)c2)cc1 | 17 | . | 10 | 5
Cc1noc(C)c1NC(=O)N(C)C[C@H]1OCCCC[C@@H](C)Oc2ccc(NC(=O)NC(C)C)cc2C(=O)N([C@H](C)CO)C[C@H]1C | 6 | 100* | . | .
Nc1ccc(-c2nc3cc([N+](=O)[O-])ccc3o2)cc1 | -2 | -2 | 41 | 44*
COc1ccc(CN(C)C[C@@H]2Oc3c(NS(=O)(=O)c4ccc(OC)cc4)cccc3C(=O)N([C@H](C)CO)C[C@H]2C)cc1 | 0 | -2 | . | .
O=C(Nc1ncccc1O)c1ccc2ccccc2c1 | . | -10 | 4 | 63*
COc1ccc(NC(=O)c2cc(-c3ccco3)on2)cc1 | -9 | -1 | 92* | 42*
CC(C)(C)c1csc(N/N=C/c2cccnc2)n1 | 3 | -1 | 58 | 12
COc1ccc2c3c([nH]c2c1)[C@H](CO)N(C(=O)C1CCC1)CC31CN(C(=O)c2ccccn2)C1 | 11 | . | . | .
COc1ccccc1C(=O)Nc1ccc2c(c1)C(=O)N(C)C[C@@H](OC)[C@@H](C)CN(CC1CC1)[C@H](C)CO2 | -26 | -11 | . | .
O=C(NCc1ccccc1)c1noc2c1CCCCC2 | 9 | -3 | 101* | .
CC(Sc1nncn1C)C(=O)Nc1ccc(N2CCCCC2)cc1 (configuration not stated) | . | 0 | 6 | 34*
COc1ccc(/C=C(/NC(=O)c2ccccc2Cl)C(=O)O)cc1 | . | . | 2 | 47*
COc1ccccc1CN1C[C@@H](C)[C@H](OC)CN(C)C(=O)c2ccc(NC(C)=O)cc2OC[C@@H]1C | 4 | 3 | . | .
O=C(OCC(=O)c1c[nH]c2ccccc12)C1=COCCO1 | 10 | 3 | 33 | 43*
COc1cccc(S(=O)(=O)N(C)C[C@@H]2Oc3ncc(-c4cccc(C(F)(F)F)c4)cc3C(=O)N([C@H](C)CO)C[C@@H]2C)c1 | -1 | 2 | . | .
CCn1c(C)cc(C(=O)CSc2nnnn2C2CCCC2)c1C | 3 | -2 | 105* | 3
CC1CCc2c(sc(/N=C/c3ccco3)c2C(N)=O)C1 (configuration not stated) | 2 | -7 | . | 45*
Cc1ccc(C)c(N2CCN(C(=O)CCc3nc(-c4ccccc4C(F)(F)F)no3)CC2)c1 | 4 | -2 | 72 | 34*
CO[C@H]1CN(C)C(=O)c2ccc(NC(=O)C3CCCC3)cc2OC[C@@H](C)N(S(C)(=O)=O)C[C@@H]1C | -7 | -6 | . | .
SMILES | PGC1a acetyl inh | Cneo AK release | MITF TRPM1 HTS | Wnt act
Cc1cc(C(=O)Nc2cccc3c2O[C@H](CN(C)C(=O)Nc2c(C)noc2C)[C@@H](C)CN([C@@H](C)CO)C3=O)n(C)n1 | 6 | 0 | . | .
CC(C)NC(=O)N(C)C[C@@H]1Oc2ncc(-c3cncnc3)cc2C(=O)N([C@@H](C)CO)C[C@@H]1C | 5 | -3 | . | .
COc1ccc(NC(=O)c2cc(-c3ccco3)on2)c(OC)c1 | -2 | -2 | 2 | -1
CCc1ccc(C2c3[nH]c4ccccc4c3CCN2C(=O)c2ccc(=O)n(C)n2)cc1 (configuration not stated) | 5 | -12 | -35 | -18
C[C@@H]1CN([C@H](C)CO)C(=O)c2cc(NC(=O)c3ccccc3)ccc2O[C@@H](C)CCCCO[C@@H]1CN(C)S(=O)(=O)c1ccc(Cl)cc1 | 6 | 1 | . | .
Cc1ccc(C2=N/C(=C\N(C)C)C(=O)O2)cc1 | -19 | -1 | 94* | .
C[C@H](CO)N1C[C@H](C)[C@@H](CN(C)Cc2cccc(C(F)(F)F)c2)OCc2cn(nn2)CCCC1=O | -4 | -1 | . | .
O=C(COc1ccc(F)c(Cl)c1)NC(=O)NC1CCCC1 | -10 | -10 | . | -2
Cc1ccc(C)c(Cn2nnc(C(=O)Nc3ccc4c(c3)OCCO4)c2N)c1 | . | -2 | 85* | 23

From PubChem
